Measurements reported in publication PMC6005736 (Leukemia & lymphoma, 2017).
“Also recorded” adds a separate entry of the source.

Key:
[1] = molecular target: Runt domain - CBFβ interaction (Homo sapiens, UniProt Q01196); test: FRET assay of Cerulean-Runt domain and Venus-CBFβ binding
Procedure, shortened: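 Purified Cerulean-Runt domain and Venus-CBFβ fusion proteins were used in a competition FRET format. Test compounds displace CBFβ binding to the Runt domain. Initial screening of compounds was at 200 µM.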

Jurkat = test: MTT cell viability assay, Jurkat; format: cell-based, human; settings: 48 hours
Procedure, shortened: (§1)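 Leukemia cell lines were treated with test compound, with DMSO vehicle and staurosporine positive-control arms, and viability was read by MTT. Mean of triplicates ± SD, two independent experiments. One-way ANOVA excluding staurosporine, then Dunnett's test against DMSO-treated cells (P ≤ 0.05).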

8946 T-ALL cell line = test: MTT cell viability assay, 8946; format: cell-based, murine; settings: 48 hours
Procedure, shortened: as §1

Cerulean-Runt domain = test: Saturation transfer difference; format: binding; settings: STD NMR
[2] = tested on: t(8;21) positive human AML samples; test: CFU-C assay, primary human t; format: cell-based; settings: five samples, methylcellulose, colonies counted 14 days after plating
Procedure, shortened: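 Primary AML specimens (pheresis or bone marrow mononuclear cells) were plated in methylcellulose with various test compound concentrations. Colonies were scored 14 days after plating. Triplicate cultures per concentration, two experiments. Significance versus DMSO by one-way ANOVA with Dunnett's multiple-comparison test.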

720 T-ALL cells = test: qPCR gene expression in 720 T-ALL cells; format: cell-based, mouse; settings: 720 T-ALL cells treated for 16 hours
Procedure, shortened: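 720 T-ALL cells were exposed to test compound for 16 h and transcript levels quantified by qPCR relative to DMSO-treated cells. Triplicate means ± SD, two experiments. One-way ANOVA with Dunnett's comparison against DMSO.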

720 T-ALL cell line = test: MTT cell viability assay, 720 T-ALL; format: cell-based, mouse; settings: 48 hours
Procedure, shortened: as §1

[3] = tested on: AML1-ETO9a + NRas^G12D AML cells; test: CFU-C assay, murine AML1-ETO9a + NRasG12D AML cells; format: cell-based, mouse; settings: methylcellulose, colonies counted 7 days after plating
Procedure, shortened: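 Leukemic cells came from a secondary recipient of spleen cells. The primary recipient had received fetal liver cells transduced with AML1-ETO9a and NRasG12D retroviruses. 20,000 cells were plated in methylcellulose with various test compound concentrations (DMSO final 0.2%). Colonies were counted at day 7. Triplicates per concentration, two experiments, SD. One-way ANOVA with Dunnett's test versus DMSO.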

[4] = tested on: normal bone marrow mononuclear cells (BM-MNCs); test: CFU-C assay, normal human bone marrow mononuclear cells; format: cell-based; settings: methylcellulose, colonies counted 14 days after plating
Kasumi-1 cells [5] = test: DAPI flow cytometry of dead/live Kasumi-1 cells; format: cell-based, human; settings: 48 hours in culture
Kasumi-1 cells [6] = test: MTT cell viability assay, Kasumi-1; format: cell-based, human; settings: 48 hours in culture
Procedure, shortened: as §1

[7] = tested on: hematopoietic stem and progenitor cell (HSPC) formation in zebrafish embryos; test: HSPC formation in zebrafish embryos; format: in vivo
[8] = tested on: normal mouse bone marrow cells; test: CFU-C assay, normal mouse bone marrow cells; format: cell-based; settings: methylcellulose, colonies counted 7 days after plating
CBFβ-Runx = settings: ref [44]; cited from earlier work

Chain of Runt domain - CBFβ interaction (Q01196 50-178 limits assumed): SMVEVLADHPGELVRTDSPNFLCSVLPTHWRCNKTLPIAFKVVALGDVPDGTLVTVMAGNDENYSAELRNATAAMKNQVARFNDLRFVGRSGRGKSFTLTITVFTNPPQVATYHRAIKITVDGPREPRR

SMILES: Sc1nnc(-c2ccccc2)s1 [4b, 5-phenyl-1,3,4-thiadiazole-2(3H)-thione]
- IC50 [1]: 11 ± 1.3 µM

SMILES: CSc1nnc(-c2ccccc2F)s1 [6a, 2-(2-fluorophenyl)-5-(methylthio)-1,3,4-thiadiazole]
- activity in the FRET assay ([1]; Cerulean-Runt domain and Venus-CBFβ at 100 nM): complete loss of activity

SMILES: S=c1[nH]nc(-c2ccc(-c3cccc(Cl)c3)o2)s1 [AI-8–45]
- growth of Jurkat cells (MTT) (Jurkat): significantly reduced the growth; also recorded: inhibit proliferation
- growth of 8946 T-ALL cells (MTT) (8946 T-ALL cell line): significantly reduced the growth; also recorded: inhibit proliferation
- saturation transfer effect / binding to Runt domain (Cerulean-Runt domain): in close contact with the protein
- colony numbers of t(8;21) positive human AML samples [2]: significantly reduced the colony numbers
- expression of Deptor, Cdkn1a, Dhcr24, Cebpa, Csf1r (qPCR) (720 T-ALL cells): affected
- growth of 720 T-ALL cells (MTT) (720 T-ALL cell line): significantly reduced the growth; also recorded: inhibit proliferation
- colony formation of AML1-ETO9a + NRasG12D AML cells [3]: significantly reduced colony formation
- colony numbers of normal bone marrow mononuclear cells [4]: but not that of normal bone marrow mononuclear cells
- percentage of DAPI-positive dead cells (Kasumi-1 cells [5]): statistically significant and dose-dependent increase
- growth of Kasumi-1 cells (MTT) (Kasumi-1 cells [6]): significantly reduced the growth; also recorded: inhibit proliferation
- Flk1:dsRed+Myb:Gfp+ HSPCs in the VDA at 36 hpf ([7]; Tg(kdrl:dsred;cmyb:egfp) embryos, 2.5 µM, 12 to 36 hpf, flow cytometry): decreased
- number of CD41:Gfp+ HSPCs in the CHT at 48 hpf ([7]; Tg(−6.0itga2b:egfp) embryos, treated 18 to 48 hpf, compared to AI-7–54 treated controls): decreased
- colony formation by normal mouse bone marrow cells [8]: Neither AI-8–45 nor AI-9–54 had any effect

SMILES: O=C1CN=C(c2ccc[nH]2)c2cc(Cl)ccc2N1 [Ro5-3335]
- inhibitor of CBFβ-Runx (CBFβ-Runx): inhibitor of CBFβ-Runx
